Where “and” joins values, the source holds several entries; their conditions need not be identical. Equal entries are not always repeated. Where two headings read alike, the source gives them in different places. Each block holds one compound with its values, some of them ahead of it.
Assays:
[1] = test system: U-87 MG human glioblastoma cells; experiment: WST-1 antiproliferative assay in U-87 MG cells; format: cell-based; conditions: for IC50: read-out: IC50 according to WST-1 results; for % viability value at the highest concentration: WST-1, highest concentration (500 µM)
In short: (§1)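 U-87 MG glioblastoma cells or BJ foreskin fibroblasts were seeded at 3 × 10^3 per well and left 24 h. Test compound, freshly diluted in medium, was applied at 0.97–500 µM (ten concentrations) for 24 or 48 h. WST-1 reagent was added per kit and absorbance read at 540 nm. There were 7 wells per concentration and 3 independent experiments. The 0.1% DMSO control was set to 100% viability, and IC50 was derived from the % viability values.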

[2] = test system: BJ human healthy fibroblast cells; experiment: WST-1 cytotoxicity assay in BJ cells; format: cell-based; conditions: for IC50: read-out: IC50 according to WST-1 results
In short: as §1

[3] = test system: U-87 MG cells; experiment: Annexin V and Propidium iodide staining apoptosis assay in flow cytometry; format: cell-based, human; conditions: for Increase of late apoptotic effects compared to U-87 MG control group: IC50 concentration, 48th hour
In short: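 U-87 MG cells were cultured in EMEM with 10% FBS, 1% penicillin-streptomycin and 1% L-glutamine at 37°C in 5% CO2. Cells were exposed for 48 h to 150 μM test compound or 45 μM comparator, with 0.1% DMSO as control. They were detached, pelleted and washed twice in cold PBS. Annexin V/PI staining ran 20 min at room temperature in the dark, then binding buffer was added and flow cytometry was read within 30 min. Quadrant %, n = 3, mean ± SD.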

[4] = test system: U-87 MG cells; experiment: Mitochondrial membrane integrity; format: cell-based, human; conditions: for Increase of mitochondrial depolarization levels compared to the control: IC50 concentration, 48th hour; for JC-1-positive cells % (lower quadrant), mitochondrial depolarization: JC-1, IC50 concentration, n = 3, mean ± SD, control 12.3 ± 2.0
In short: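 U-87 MG cells were treated for 48 h with 150 μM test compound or 45 μM comparator, with 0.1% DMSO as control. Cells were pelleted at 1200 rpm for 5 min and incubated in JC-1 working solution for 15 min at 37°C. They were washed, resuspended in kit assay solution and read by flow cytometry. Upper-quadrant (viable) and lower-quadrant (JC-1-positive, depolarised) percentages were recorded; n = 3, mean ± SD.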

[5] = test system: U-87 MG cells; experiment: Caspase-3 activation in flow cytometry; format: cell-based, human; conditions: for Caspase-3 levels compared to the control / Caspase-3-positive cells % (lower right quadrant): IC50 concentration; for Caspase-3 levels compared to the control: 48th hour; for Caspase-3-positive cells % (lower right quadrant): n = 3, mean ± SD, control 0.6 ± 0.3
In short: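 U-87 MG cells were seeded at 1 × 10^5 per well in 6-well plates and exposed for 48 h to 150 μM test compound or 45 μM comparator, with 0.1% DMSO as control. After a PBS wash, cells were fixed and permeabilised with cytofix/cytoperm for 20 min on ice, then stained with PE rabbit anti-active caspase-3 for 30 min at room temperature. Flow cytometry gave quadrant %; n = 3, mean ± SD.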

IC50 ([1]; Homo sapiens, U-87 MG, 24 h): 40.6 µM
IC50 ([1]; Homo sapiens, U-87 MG, 48 h): 45.7 µM
SMILES: O=NN(CCCl)C(=O)NCCCl [Carmustine, carmustine]
IC50 ([2]; Homo sapiens, BJ, 24 h): 144 µM
IC50 ([2]; Homo sapiens, BJ, 48 h): 81.4 µM
viability at 45.68 µM ([3]; Homo sapiens, U-87 MG, read-out: Viable cells % (lower left quadrant)): 57.6 ± 6.96%
Increase of late apoptotic effects compared to U-87 MG control group [3]: approximately 3 times
viability at 45.68 µM ([4]; Homo sapiens, U-87 MG, 48 h, read-out: Viable cells % (upper quadrant)): 41.4 ± 3.8%
Increase of mitochondrial depolarization levels compared to the control [4]: ~4.7 times
JC-1-positive cells % (lower quadrant), mitochondrial depolarization ([4]; 48 h): 58.6 ± 3.80%
viability at 45.68 µM ([5]; Homo sapiens, U-87 MG, 48 h, read-out: Viable cells % (lower left quadrant)): 96.2 ± 0.9%
Caspase-3 levels compared to the control [5]: did not show any difference
Caspase-3-positive cells % (lower right quadrant) ([5]; 48 h): 3.8 ± 1.0%

IC50 ([1]; U-87 MG cells, 24 h incubation): 256 µM
IC50 ([1]; U-87 MG cells, 48 h incubation): 150 µM
SMILES: NC(=O)[C@H](CCCN=C(N)CCl)NC(=O)c1ccccc1 [Cl-amidine, chlorine-amidine]
% viability value at the highest concentration ([1]; U-87 MG, 24 hours): 41.16%
% viability value at the highest concentration ([1]; U-87 MG, 48 hours): 35.64%
IC50 ([2]; BJ cells, 24 h incubation): 604 µM
IC50 ([2]; BJ cells, 48 h incubation): 549 µM
Increase of late apoptotic effects compared to U-87 MG control group [3]: 2.5 times
Increase of mitochondrial depolarization levels compared to the control [4]: approximately 4.5 times
JC-1-positive cells % (lower quadrant), mitochondrial depolarization ([4]; 48 h): 54.7% and 54.7 ± 11.60%
Caspase-3 levels compared to the control [5]: did not show any difference
Caspase-3-positive cells % (lower right quadrant) ([5]; 48 h): 2.8 ± 0.9%

SMILES: O=P1(N(CCCl)CCCl)NCCCO1 (stereo not shown) [Cyclophosphamide, cyclophosphamide]
IC50 ([1]; Homo sapiens, U-87 MG, 24 h): 581 µM
IC50 ([1]; Homo sapiens, U-87 MG, 48 h): 580 µM
IC50 ([2]; Homo sapiens, BJ, 24 h): 650 µM
IC50 ([2]; Homo sapiens, BJ, 48 h): 3970 µM
Cytotoxic effect on BJ cells ([2]; WST-1, especially at the 48th hour): did not have a cytotoxic effect

Reference: publication PMC11309612 (Medicine, 2024)
